Screening data deposited in PubChem by several laboratories.
Shown are actives, neighbours in structure and some others; about 4% of the full set was active somewhere.
TAAR1 ag: human TAAR1 agonism. CHO RD-HGA16 TAAR1, Fluo-8 calcium fluorescence; vehicle wells 0%, saturating PEA agonist 100%. activation, % at 3 µM. actives 0.99% (n = 360,000);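 active = activation above the mean activation of all test compounds in the run plus 3 SD, cut at about 38% in these data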
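Test system: RD-HGA16 (CHO) cells co-expressing Gα16 and hTAAR1 / Benchmarks: DMSO vehicle as 0%, PEA at EC100 as 100% / Repeats: no replicates (n 1) / Measure: % activation from peak over basal fluorescence ratio, DMSO-to-PEA scaled / Timing: 17-24 h plating, Fluo-8 75 min 37 °C, 30 min RT / Technique: kinetic Fluo-8 calcium fluorescence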
DAGLB inh: diacylglycerol lipase beta (human) inhibition. AID 504411. HEK293T DAGLB membrane lysate, EnzChek fluorogenic substrate. Q8NCG7. actives 0.059% (n = 340,000). inhibition, % at 5.17 µM; in the data active = inhibition above about 34%
Target sequence (Q8NCG7 whole entry, looked up): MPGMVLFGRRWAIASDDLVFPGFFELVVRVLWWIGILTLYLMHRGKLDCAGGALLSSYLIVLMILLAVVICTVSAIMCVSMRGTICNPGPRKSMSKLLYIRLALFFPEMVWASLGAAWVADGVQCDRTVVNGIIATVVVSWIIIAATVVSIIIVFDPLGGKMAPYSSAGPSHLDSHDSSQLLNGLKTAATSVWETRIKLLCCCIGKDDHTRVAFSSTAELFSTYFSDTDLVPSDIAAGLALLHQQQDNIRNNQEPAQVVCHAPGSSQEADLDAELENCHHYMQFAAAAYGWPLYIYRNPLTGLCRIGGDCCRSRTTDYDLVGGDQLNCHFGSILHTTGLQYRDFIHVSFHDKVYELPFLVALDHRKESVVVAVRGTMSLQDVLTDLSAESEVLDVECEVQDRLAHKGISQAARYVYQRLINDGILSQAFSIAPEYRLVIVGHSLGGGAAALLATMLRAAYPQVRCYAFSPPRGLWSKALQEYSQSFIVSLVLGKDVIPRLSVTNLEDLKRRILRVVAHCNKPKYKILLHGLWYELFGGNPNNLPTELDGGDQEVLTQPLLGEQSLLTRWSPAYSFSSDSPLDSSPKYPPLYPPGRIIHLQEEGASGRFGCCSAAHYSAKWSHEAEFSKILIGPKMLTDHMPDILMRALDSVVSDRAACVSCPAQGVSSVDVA
TAAR1 antagonist: antagonists of human TAAR1; Q96RJ0; CHO RD-HGA16 TAAR1, Fluo-8 calcium fluorescence, antagonist; inhibition, % at 3 µM; actives 1.5% (n = 360,000);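 active = inhibition above a per-plate cutoff, the mean inhibition of test compounds on that plate plus 3 SD, cut at about 49% in these data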
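Test system: hTAAR1-expressing CHO RD-HGA16 cells, Gα16-coupled; Probe or stimulus: EC80 β-phenethylamine stimulus; Compound dosing: single nominal final test compound concentration of 3 µM; Timing: 140 s kinetic read after compound, 140 s after agonist; Signal: Fluo-8 calcium-sensitive fluorescence; Measure: % inhibition of agonist calcium response; Controls: DMSO and EC80 PEA controls.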
GPR7 antag: human neuropeptides B/W receptor 1 antagonism; actives 1.1% (n = 290,000); GPR7-expressing cells, fluorescence antagonist assay; inhibition, % at 4.4 µM; P48145; AID 1861; in the data active = inhibition above about 16%, passing the limit was not always enough;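 note: cells stimulated with the agonist NPW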
MPTP block: permeability transition pore inhibition; isolated mouse mitochondria, Ca2+ swelling absorbance, 30 min; inhibition, % at 10 µM; actives 1.4% (n = 360,000); AID 602449;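 active = inhibition of 50% or more, scaled per plate between neutral and stimulator controls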
TAAR1 nonsel count: counter-screen for TAAR1 antagonists: nonselective antagonists; shares compounds with TAAR1 antagonist; counterscreen cell line, calcium fluorescence, antagonist mode; inhibition, % at 3 µM; actives 77% (n = 2,400); in the data active = inhibition above about 22%;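 note: CHO-Ga16 host cells stimulated with ATP at an EC80 level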
TAAR1 ant conf: confirmation of human TAAR1 antagonists. shares compounds with TAAR1 antagonist. TAAR1-expressing cells, fluorescence antagonist read-out. inhibition, % at 3 µM. actives 40% (n = 2,400). AID 651785; in the data active = inhibition above about 49%;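 note: CHO-Ga16 host cells challenged with agonist PEA near its EC80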
Ga16 nonsel ag: nonselective Ga16 agonist in TAAR1 antagonist counter-screen. Ga16-expressing cells, calcium fluorescence, agonist counterscreen. actives 18% (n = 2,400). activation, % at 3 µM. shares compounds with TAAR1 antagonist; in the data active = activation above about 12%
TAAR1 ag count: TAAR1 agonism, antagonist counter-screen; shares compounds with TAAR1 antagonist; hTAAR1 cell line, fluorescence activation, agonist mode; activation, % at 3 µM; actives 2% (n = 2,400); in the data active = activation above about 37%;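 note: CHO cells stably expressing TAAR1 with calcium dye readout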
Each line names hits and unclear results; the compound was inactive in the other large screens (follow-up assays come after a bar, where shown).

COc1ccc(/C=N/NC(=O)c2ccccc2OCc2ccccc2)c(OC)c1	TAAR1 antagonist 49.4 | TAAR1 nonsel count inactive | TAAR1 ant conf inactive | Ga16 nonsel ag inactive | TAAR1 ag count inactive
C[C@@H]1CN([C@H](C)CO)C(=O)CCCn2nncc2CO[C@H]1CN(C)C(=O)NC1CCCCC1	none (no result: GPR7 antag)
O=C(COc1ccccc1)Nc1cccc(-c2nnc(-c3ccccc3)o2)c1	TAAR1 antagonist 67 (no result: GPR7 antag) | TAAR1 nonsel count 38 | TAAR1 ant conf 51 | Ga16 nonsel ag inactive | TAAR1 ag count inactive
Cc1nn(-c2ccccn2)c2c1-c1nc(N3CCOCC3)ncc1CC2	TAAR1 antagonist 70.1 | TAAR1 nonsel count 27.1 | TAAR1 ant conf 48.6 | Ga16 nonsel ag inactive | TAAR1 ag count inactive
C=CCOc1ccc(/C=C/C(=O)OCc2csc(CC(=O)Nc3ccccc3C)n2)cc1	TAAR1 antagonist 66 (no result: GPR7 antag) | TAAR1 nonsel count 38 | TAAR1 ant conf 52 | Ga16 nonsel ag inactive | TAAR1 ag count inactive
CCOC1=C(C#N)CC2(CC1)c1ccccc1-c1ccccc12	TAAR1 antagonist 71 (no result: GPR7 antag) | TAAR1 nonsel count 24 | TAAR1 ant conf inactive | Ga16 nonsel ag inactive | TAAR1 ag count inactive
O=C(Nc1cccc(-c2nc3ccccc3o2)c1)c1ccc(N2C(=O)C3C4C=CC(C4)C3C2=O)cc1 (centres undefined)	TAAR1 antagonist 63 | TAAR1 nonsel count 39 | TAAR1 ant conf 58 | Ga16 nonsel ag inactive | TAAR1 ag count inactive
COc1cccc(/C=N/Nc2nnc3c(n2)[nH]c2ccccc23)c1OC	TAAR1 antagonist 61 | TAAR1 nonsel count inactive | TAAR1 ant conf inactive | Ga16 nonsel ag inactive | TAAR1 ag count inactive
O=C(Cc1ccccc1)NCCc1ccc(Cl)cc1Cl	none (no result: TAAR1 ag, TAAR1 antagonist)
C[C@@H]1CN([C@H](C)CO)S(=O)(=O)c2ccc(C#Cc3ccccc3F)cc2O[C@H]1CN(C)C(=O)c1ccc2c(c1)OCO2	TAAR1 antagonist 73 (no result: GPR7 antag) | TAAR1 nonsel count 34 | TAAR1 ant conf 59 | Ga16 nonsel ag 12 | TAAR1 ag count inactive
COc1ccccc1NC(=O)Cn1nnc(-c2ccccc2NC(=O)c2ccco2)n1	TAAR1 antagonist 56 | TAAR1 nonsel count inactive | TAAR1 ant conf inactive | Ga16 nonsel ag inactive | TAAR1 ag count inactive
C=CCN1C[C@H](COC(=O)CSc2ccccc2)Oc2cccc(F)c2S1(=O)=O	none (no result: DAGLB inh, GPR7 antag, MPTP block)
COC(=O)N(C)C[C@H]1OCc2cnnn2CCCC(=O)N([C@@H](C)CO)C[C@H]1C	none (no result: GPR7 antag)
CSc1ccc(CCNC(=O)CN2C(=O)c3cccnc3Oc3ccc(C)cc32)cc1	TAAR1 antagonist 74.3 | TAAR1 nonsel count 24.9 | TAAR1 ant conf 53.2 | Ga16 nonsel ag inactive | TAAR1 ag count inactive
CN(Cc1ccccc1)C(=O)c1cccc(NC(=O)Cc2cccc([N+](=O)[O-])c2)c1	TAAR1 antagonist 65 (no result: GPR7 antag) | TAAR1 nonsel count 26 | TAAR1 ant conf inactive | Ga16 nonsel ag inactive | TAAR1 ag count inactive
Cc1ccc2c(c1)N(CC(=O)NCCCc1ccccc1)C(=O)c1cccnc1O2	TAAR1 antagonist 72.6 | TAAR1 nonsel count 26.7 | TAAR1 ant conf inactive | Ga16 nonsel ag inactive | TAAR1 ag count inactive
O=C(CNC(=O)c1ccc(Br)o1)Nc1cccc(-c2cnc3ccccc3n2)c1	TAAR1 antagonist 64 | TAAR1 nonsel count 33 | TAAR1 ant conf 52 | Ga16 nonsel ag 12 | TAAR1 ag count inactive
COc1ccc(CNC(=O)c2cccnc2Sc2ccc(C)c(C)c2)cc1	none
Cc1cc(NC(=O)c2cccc(S(=O)(=O)N3c4ccccc4CC3C)c2)no1 (centres undefined)	none
CCOc1ccc2[nH]c3c(NCCc4ccc(OC)c(OC)c4)ncnc3c2c1	TAAR1 antagonist 51.2 | TAAR1 nonsel count inactive | TAAR1 ant conf inactive | Ga16 nonsel ag inactive | TAAR1 ag count inactive
C=CCOc1ccc(/C=C/C(=O)OCC(=O)NCc2cccs2)cc1	TAAR1 antagonist 52 (no result: GPR7 antag) | TAAR1 nonsel count 29 | TAAR1 ant conf inactive | Ga16 nonsel ag inactive | TAAR1 ag count inactive
CN(C)S(=O)(=O)c1cccc(NC(=O)COc2ccccc2C(=O)Nc2ccccc2)c1	TAAR1 antagonist 72.3 (no result: GPR7 antag) | TAAR1 nonsel count 52.8 | TAAR1 ant conf 65.1 | Ga16 nonsel ag 14.0 | TAAR1 ag count inactive
COc1cccc(CN2CCN(C(=O)[C@H]3O[C@@H](n4cnc5c(N)ncnc54)[C@H](O)[C@@H]3O)CC2=O)c1	none (no result: DAGLB inh, GPR7 antag)
COC(=O)C1(C(=O)OC)Cc2ccccc2N(S(=O)(=O)c2ccc(C)cc2)C1CC(C)=O (centres undefined)	none (no result: DAGLB inh, GPR7 antag)
COc1cccc(C2C(C(=O)OC(C)C)=C(C)N=c3s/c(=C\c4ccc(C(=O)O)cc4)c(=O)n32)c1 (centres undefined)	TAAR1 antagonist 60 | TAAR1 nonsel count 34 | TAAR1 ant conf 53 | Ga16 nonsel ag 17 | TAAR1 ag count inactive
CC1=C(CC[C@@H](C)CO)OC2CC3C4CCC5CC(O)CCC5(C)C4CC(=O)C3(C)C12 (some centres undefined)	TAAR1 antagonist 76 (no result: GPR7 antag) | TAAR1 nonsel count 29 | TAAR1 ant conf 52 | Ga16 nonsel ag inactive | TAAR1 ag count inactive
COc1ccccc1N(C)S(=O)(=O)c1ccc(C(=O)N(C)Cc2ccc(OC(F)F)cc2)cc1	TAAR1 antagonist 85 (no result: GPR7 antag) | TAAR1 nonsel count 45 | TAAR1 ant conf 74 | Ga16 nonsel ag 13 | TAAR1 ag count inactive
CCOC(=O)C1CCN(Cc2cc(Cl)c3ccccc3c2O)CC1	none (no result: TAAR1 ag, TAAR1 antagonist)
CSc1c(N(C)C)c(=O)c1=S	none (no result: DAGLB inh, GPR7 antag, MPTP block)
O=C(C(=O)N1CCC(CNS(=O)(=O)c2ccc(F)cc2)CC1)c1cc2ccccc2o1	none (no result: DAGLB inh, GPR7 antag, MPTP block)
CCN(CC)C(=O)C1=C(C)N(CCCOC)C(=O)C(CC(=O)NCCc2ccccn2)C1 (centres undefined)	none (no result: GPR7 antag)
COC(=O)c1cc2c(c3c4cc(C)ccc4n(S(=O)(=O)c4ccc(OC)cc4)c13)C(=O)N(Cc1ccc(C(F)(F)F)cc1)C2	none (no result: DAGLB inh, GPR7 antag, MPTP block)
CC(C)CCN1CCN=C1Nc1ccccc1	TAAR1 antagonist 108.3 | TAAR1 nonsel count inactive | TAAR1 ant conf inactive | Ga16 nonsel ag inactive | TAAR1 ag count inactive
O=C(CNC(=O)c1ccc(F)cc1)N/N=C/c1cc(Br)ccc1OCc1ccccc1	none
O=C(CNC(=O)c1[nH]cnc1C(=O)NC(c1ccccc1)c1ccccc1)OCc1ccccc1	TAAR1 antagonist 68 | TAAR1 nonsel count 26 | TAAR1 ant conf inactive | Ga16 nonsel ag inactive | TAAR1 ag count inactive
COc1ccc(Cl)cc1C(=O)NC1CC(C)(C)NC(C)(C)C1	none (no result: GPR7 antag)
